Results taken from the EternaBench riboswitch data.

Tested on: MS2 coat protein
Experiment: apparent Kd, MS2 coat protein; higher = weaker binding; RNA-MaP array; FMN 200 µM where present
Method in brief: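 Designs were transcribed by stalled E. coli RNA polymerase on Illumina sequencing-chip clusters. They were titrated with SNAP-549-labelled MS2 coat protein from 0.7 or 1.5 nM, doubling to 3 µM, in 100 mM Tris-HCl pH 7.5, 80 mM KCl, 4 mM MgCl2, BSA, DTT, yeast tRNA and Tween-20, without and then with constant ligand. The apparent Kd is the median of filtered per-cluster fits after normalisation of green signal to red-channel RNA signal and control-cluster median Fmax.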

[1] = designed as: OFF switch for flavin mononucleotide, no ligand
[2] = ligand present: flavin mononucleotide, designed as: OFF switch for flavin mononucleotide
[3] = designed as: ON switch for flavin mononucleotide, no ligand
[4] = ligand present: flavin mononucleotide, designed as: ON switch for flavin mononucleotide

| Sequence | apparent Kd [1] | apparent Kd [2] | apparent Kd [3] | apparent Kd [4] |
| --- | --- | --- | --- | --- |
| UAGAAGUCAGGAUAUGCUGCUCGUCACUUGCGUGAUGAGUAGCAGAAGGGACAUGAGGAUCACCCAUGUAAAGC | 48.8 nM | 54.3 nM |  |  |
| AUUCCCAACCAGAAGGACAUGAGGAUCACCCAUGUAGGAUAUGGGUGGGUGACCCGAACUUGGACGACAUCACAAUUCUCACAC |  |  | 55.6 nM | 9.49 nM |
| UUGGACGUCGUAGGAUAUGUAGGAUAUUCCUACAUGAGGAUCACCCAUGUUGACAUGGAAGAACGACAGAAGGACGAUGUCCAU |  |  | 130 nM | 7.46 nM |
| AUAUUGUGAGGAUAUGAACUUAGUAUCGAAAGAUACUAACUUCAGAAGGCACAUGAGGAUCACCCAUGUUUCUC | 72.3 nM | 689 nM |  |  |
| AGUGCCCGAGCAGGAUAUCAAUGGUGGUCUGUACGCUGUAAAUUCAACAUGAGGAUCACCCAUGUUGAGAAGGGUUACGGCGCA | 8.86 nM | 23.9 nM |  |  |
| CUAUUUAAGCAGAAGGCGUGGGAGAGAUUCACACGAGGAUAUGCGAUAACGGCGUAUGACAUGAGGAUCACCCAUGUACGUGCG |  |  | 5.83 nM | 4.91 nM |
| GCACAUGAGGAUCACCCAUGUGGUCCAGAAGGCCAGAGGGCUUGCUUUUCGCAGGCCUUUCAAAUGGAGGAUAUGGAGGGUUCU |  |  | 207 nM | 42.7 nM |
| AAUAUGCAAGGAUAUACAACGUAGCUACGACGGAACGGGCUACAUGAGGAUCACCCAUGUAGAAGGUGCUACGC | 15.2 nM | 16.7 nM |  |  |
| UGUCGGAGCAGAGGAUAUUACAUGAGGAUCACCCAUGUAUGAACCAAAAGCUGGAAACAGCAAUGUAAGAAGGCUGCUCCGACA | 11.8 nM | 123 nM |  |  |
| UGUCGGAGCAGAGGAUAUUACAUGAGGAUCACCCAUGUAUGAACCAAUAGCUGGAAACAGCAAUCUAAGAAGGCUGCUCCGACA | 4.47 nM | 4.34 nM |  |  |
| CUCACGUUAGUAGGAUAUCCGACAUGAGGAUCACCCAUGUCACUGCGUCGCUAAGGUAGAUGCAAGGAGAAGGGCUGAUAAAUA |  |  | 259 nM | 124 nM |
| GUGCGUGGCUAGGAUAUUGUGGAGUUUAGUCAGCGAGAAGGAGCCACAUGAGGAUCACCCAUGUGGUGUUGCUC | 40.5 nM | 101 nM |  |  |
| GGGUUUGGAGGAUAUACAAUCCCGGGCCGAAAGGUUUGGGUACAUGAGGAUCACCCAUGUAGAAGGCCGGGCCC | 19.2 nM | 27.3 nM |  |  |
| AAAAAACAUGAGGAUCACCCAUGUAAUAAAACGUCAGGAUAUUGAUUUUAUUAUUUAUUACAAGAAGGGACAAAAA |  |  | 133 nM | 57.6 nM |
| UACUUCCGAGGAUAUACAUGAGGAUCACCCAUGUGCUUCAGCAUCGAAAGAUGCAUGGGUAGAAGGCGGUAGUU | 44.6 nM | 50.4 nM |  |  |
| CGAAACUACGAGAAGGACAUGUGGUCCUUCAGUUACAUGAGGAUCACCCAUGUAGGAUAUCGUAGUUUCAGGAUCGUGAGAUCC | 58.6 nM | 16.6 nM |  |  |
| UGAUAUGUAGUAGGAUAUCAGGUUACAUGAGGAUCACCCAUGUUAGAUUGGUGGAUAGAUGUUGAUGAGAAGGACUUUUGAGUU | 79.6 nM | 100 nM |  |  |
| AGGCCGGGAGGAUAUCCAAUAUAUGACAUGAGGAUCACCCAUGUUUCCACUCGUACCUCCGGAGAAGGCCCGGCGA | 21.1 nM | 19.9 nM |  |  |

| Sequence | apparent Kd [1] | apparent Kd [2] | apparent Kd [3] | apparent Kd [4] |
| --- | --- | --- | --- | --- |
| ACAUGCCUGUCGAUGCUCGACAUGAGGAUCACCCAUGUACAGCAGGAUAUGCAGAACUAACUCGUGCAGAAGGGCUGUACCUAA | 90.8 nM | 226 nM |  |  |
| UGAGCGACCACAGGAUAUACUUGAGAAGACCGAGUAGAAGGGUGGAAGAGCAUGCAGUGACAUGAGGAUCACCCAUGUGGUUGG |  |  | 97 nM | 65.8 nM |
| AUGACUCGUGUUAGGAUAUCUUCGGCGUGGCUGAUGGAGAAGGGACAUGAGGAUCACCCAUGUAUCCUGGUCGG | 71.3 nM | 123 nM |  |  |
| ACAAGAUCAGGAUAUACAUGAGGAUCACCCAUGUUUAUCAAAAAAAAACUUUCUUUAUGUAGAAGGGAUCUUGU | 13.8 nM | 13.6 nM |  |  |
| AGAGAGUGACAGAAGGGCAAGCUCGAUUGCGGAGAACGCGAUCGAGCUUGCAGGAUAUGUUGAACAUGAGGAUCACCCAUGUCA |  |  | 7.98 nM | 6.94 nM |
| UCAGCGGUGCAAGGAUAUAACACAAUUGUCCUUAGUCGAGACGAGUGACAUGAGGAUCACCCAUGUUAGAAGGUGUCCUGCUGG | 72 nM | 326 nM |  |  |
| AAAUUUAACGAAGGAUAUGGUUACAUGAGGAUCACCCAUGUGUGCCUUGUGAUGCUGAUUAAGUUCCAGAAGGUCGUAUACAUA | 84.8 nM | 234 nM |  |  |
| GGGCCGAAAGGCCCGCGGGCCCGGGAGGAUAUACAUGAGGAUCACCCAUGUCCGGCGAAAGCCGGGUAGAAGGCCCGGGCCCGC | 5.38 nM | 7.03 nM |  |  |
| GGUCCAAUAUGAGGAUAUAGCAUCUUAUUGAUGCUAGAAGGCGUGUCGGUAGACAUGAGGAUCACCCAUGUAUUACAAUGGACC |  |  | 110 nM | 29.4 nM |
| AGUAAGAUGCAGAAGGUGUCAGCGAGAGCUGCGACAUGAGGAUCACCCAUGUACCAGUGAGGGUACAAGGAUAUGCAUCUUACA |  |  | 243 nM | 19.3 nM |
| UUGAGGUCAGGAUAUGCAUGGCGGGACUUGCGUCGUGGCGUGGAGAAGGGACAUGAGGAUCACCCAUGUGGAGU | 93.1 nM | 53.4 nM |  |  |
| UAUGUGAGAGGAUAUACUGAACCCAACCUAGAUUCUCACGAACAUGAGGAUCACCCAUGUAGAAGGCUCCGUGU | 124 nM | 394 nM |  |  |
| AAUAUGUUGCAGAAGGUUAUUUUUAUAACGUGCCACUUGACAUGAGGAUCACCCAUGUAAUUGAUGAAGGAUAUGCAAUAUAUU | 6.46 nM | 6.34 nM |  |  |
| AAAACGAAAGUCGAACGAUGUAGCAGAAGGACAUGAGGAUCACCCAUGUCAGCUGUAACAGCCAUGUAGGAUAUGCUACAUUUU | 5.47 nM | 6.35 nM |  |  |
| UUAGAUUAUUGAGGAUAUGGUUAUUUUUAUUAACCAGAAGGCAAACUCAACAUGAGGAUCACCCAUGUAUAAAGGGUAUUAGUU | 84.9 nM | 82.7 nM |  |  |
| GGAUAGGACAGAGGAUAUACAGAUAGGAUCUACUAUCAAACAAUCCUCACAUGAGGAUCACCCAUGUAGAAGGCUGUCCUAUCG | 103 nM | 688 nM |  |  |
| ACAAGAUCAGGAUAUACAUGAGGAUCACCCAUGUAUAUAAAAAAAGGGCCUUCUACAUGUAGAAGGGAUCUUGU | 13.8 nM | 13.7 nM |  |  |
| AGAAAACAUGAGGAUCACCCAUGUGAGGAUAUCGAUGUCCAAGGAAGGGUGCGGGACUCGAGAAGGCACUUGGA | 72.4 nM | 58.8 nM |  |  |
